# From PubChem BioAssay
# Hits are enriched below; roughly 1.5% of the tested compounds scored in any of these assays.
# LANA-H2A inh: blocks KSHV LANA binding to histone H2A/H2B; cell-free LANA-H2A/H2B peptide, fluorescence polarization; AID 2629; Q9QR71; 320,000 tested, 0.6% active; inhibition, % (concentration not given with the values); in the data active means inhibition mostly above about 10%, no sharp cut-off; inactive means mostly below about 6.7%
# CaV13 FRET inh: Primary screen for inhibitors of IQ motif and Ca2+-dependent inactivation inhibitor domain binding in CACNA1D, Förster resonance energy transfer in living cells, …. HEK cells, CFP/YFP FRET ICDI-IQ, plate reader, 10 min; percent FRET-ratio fall versus neutral wells. 340,000 tested, 0.098% active. inhibition, % at 12.3 µM. AID 743397;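 active means mean replicate inhibition of at least 30% and at least 1% of replicates passing that level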;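 further: 0% = median of the neutral control wells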
# Keap1 Nrf2 FP: disrupts human Keap1 binding to Nrf2 peptide; Q14145; Keap1 Kelch-Nrf2 peptide fluorescence polarization, 1536-well; inhibition, % at 9.4 µM; 340,000 tested, 0.15% active; AID 504523; in the data active means inhibition above about 12%;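 further: human Keap1 Kelch domain with fluorescein labeled Nrf2 9mer peptide probe; 0% = neutral control wells and 100% = peptide positive control; higher means more block of Keap1 binding to Nrf2 peptide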
# CAL PDZ FP-1: inhibitors of human CAL PDZ peptide binding | Q9HD26 | purified CAL PDZ, TMR-peptide fluorescence polarization, 1 h | inhibition, % at 24.9 µM | 300,000 tested, 0.92% active | AID 602252;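 active means mean inhibition of at least 30% with at least half of replicates also reaching 30%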;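 further: 0% = DMSO neutral control and 100% = excess unlabeled competitor peptide PRC23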
# LANA DNA inh: inhibitors of KSHV LANA C-terminal domain DNA binding; 340,000 tested, 0.078% active; MBP-C-LANA/FAM-LBS DNA binding, fluorescence polarization; inhibition, % at 9 µM;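 active means highest replicate inhibition at or above 60% at 9 µM, even if other replicates fall short; inactive means all replicates below 60% inhibition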;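 further: 0% = neutral control wells and 100% = 4 µM acridine orange control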
# CAL PDZ FP-2: human CAL PDZ-peptide interaction inhibition | inhibition, % at 20 µM | AID 504414 | purified CAL PDZ, TMR-peptide fluorescence polarization, 1 h | Q9HD26 | 330,000 tested, 0.02% active;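 active means highest replicate inhibition of at least 40%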;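 further: plate controls were DMSO neutral control wells for no effect and unlabeled competitor peptide control wells for full effect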
#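 Assay system – tagged CAL PDZ protein CerCALP, purified · Timing – 1 h at RT · Compound – single point, 20 µM · Measured by – fluorescence polarization from S- and P-plane intensities, G-factor corrected · Evaluation – inhibition from polarization loss · Probe or stimulus – TMR reporter peptide T*-PRC34 · Buffer or medium – pH 7.4 phosphate-saline buffer, reducing agent, detergent, IgG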
# Numbers without * were called inactive; / = no result shown; + = active, no number; ! = not active in a repeat.
SMILES,LANA-H2A inh,CaV13 FRET inh,Keap1 Nrf2 FP,CAL PDZ FP-1,LANA DNA inh,CAL PDZ FP-2
COc1ccc2cc(CN(Cc3ccco3)C(=S)NCC3CCCO3)c(=O)[nH]c2c1 (centres undefined),3,-4,3,-2,2,0
CCC(=NC)C1=C(O)CC(c2ccccc2)CC1=O (centres undefined),-4,-20,-7,71*,0,/
C[N+](C)(C)CCCN(Cc1ccc2c(c1)OCO2)C(=O)NC1CCCCC1,-3,7,1,41*,-1,0
CC(C)c1ccc(OCCCN2CCC(C(O)(c3ccccc3)c3ccccc3)CC2)cc1,/,-11,/,/,/,/
Cc1cccc(C)c1OCc1cc(C(=O)NC2CCC(O)CC2)no1 (centres undefined),21*,/,4,-5,-1,2
COc1cc(-c2cc(C(=O)N(C)Cc3ccccc3)c3ccccc3n2)cc(OC)c1OC,-3,-2,-4,-8,0,-3
O=C(NCCCN1CCCC1)Nc1cccc2ccccc12,14*,-2,-2,1,-2,-1
Cc1cc(C(=O)NNC(=O)c2ccc(S(=O)(=O)N(C)C)cc2)c(C)o1,0,/,-3,-2,-1,-1
C[C@@H]1ON(C)[C@H]2C[C@H]3c4[nH]c5c(-c6cc(Cl)cc(Cl)c6)cccc5c4CCN3C(=O)[C@@H]12,/,-4,/,/,/,/
COCc1[nH]nc2c1C(c1ccc(C)cc1)N(Cc1ccccc1)C2=O (centres undefined),/,-4,/,/,/,/
O=C(Cc1ccc(F)cc1)NC1CCCCCC1,-8,-4,-9,-15,0,-2
O=C(Nc1ccc(F)c(Cl)c1)c1csc(COCCO)n1,/,-7,/,/,/,/
COc1ccc(/C=N/NC(=O)c2cccc(O)c2)cc1Cn1nc(C)c([N+](=O)[O-])c1C,2,-8,-3,53*,0,-2
CC1CCC(C(C)C)C(OCC(O)CNC(C)(C)C)C1 (centres undefined),5,-6,-4,80*,-1,0
Nc1c(/C=C2/C=CC(=O)C(O)=C2)c(=O)nc2sc(CC(=O)N3CCOCC3)nn12,/,-8,-3,-24,110*,-3
CC(=O)c1ccc(N2CCN(S(=O)(=O)c3cn(C)c(C)n3)CC2)cc1,0,-3,1,-2,0,0
CC1CCCCC1NC(=O)COC(=O)c1ccc(N(C)C)cc1 (centres undefined),-4,-2,-3,0,-3,-3
COc1ccc(NC(=O)Nc2ccc(C(C)C)cc2)cc1,0,-19,-3,-3,2,-1
CCCCOc1ccccc1C1C(C(=O)OC)=CN(CC)C=C1C(=O)OC,-3,/,4,-5,7,-1
COC(=O)c1cc(S(=O)(=O)NCCc2ccc(C)cc2)c[nH]1,-1,-6,3,/,1,-1
CCOC(=O)c1csc(N)c1-c1ccc([N+](=O)[O-])cc1,3,-19,-4,/,1,0
CCCCOn1c(C)c(C(C)=O)c2c3no[n+]([O-])c3ccc21,13*,-2,-10,0,-1,-3
O=C(/C=C/c1ccc([N+](=O)[O-])cc1)NC1CC2CCC1C2 (centres undefined),2,28,0,21,-2,-2
O=[N+]([O-])c1cccc(-c2ccc(C(=S)N3CCOCC3)o2)c1,12,3,-4,1,0,-3
CN1CCN(C(=O)c2cc3c(C(F)(F)F)nn(C)c3s2)CC1,17*,/,-6,-2,-2,-1
SMILES,LANA-H2A inh,CaV13 FRET inh,Keap1 Nrf2 FP,CAL PDZ FP-1,LANA DNA inh,CAL PDZ FP-2
CN(CC(=O)Nc1ccc(F)cc1)C(=O)c1cn(-c2ccccc2)nc1-c1cccs1,-21,-3,-1,31*,2,-1
O=C(COC(=O)C1CC2CCCC(C1)C2=O)NNC(=O)c1ccccc1F (centres undefined),34*,-7,6,-5,4,-1
CN(C(=O)COC(=O)c1ccc(S(=O)(=O)N2CCOCC2)cc1)c1ccccc1,2,-6,-3,45*,-1,0
CN1CCN(S(=O)(=O)CC2(C)C3CCC2(C)C(=O)C3Br)CC1 (centres undefined),0,-5,1,-1,0,-2
Cc1cc2cc(C(c3nnnn3Cc3ccccc3)N3CCc4ccccc43)c(=O)[nH]c2cc1C (centres undefined),-2,-6,1,-4,-1,-1
COc1ccc(-c2csc(NC(=O)CSc3nc(C)nc4sc(C(=O)O)c(C)c34)n2)cc1,-6,5,2,-1,103*,-1
CC1CCN(C2=NC(=O)/C(=C/c3cccc(O)c3)S2)CC1,4,-11,-1,3,-1,-1
CCOC(=O)C1CCN(c2nc(-c3ccc(C)cc3)nc3ccccc23)CC1,-2,-6,-3,85*,2,-2
COCCOC(=O)C1=C(C)N(c2ccccc2)C(=S)NC1c1ccccc1C(F)(F)F (centres undefined),35*,-2,-4,-2,-3,-13
Cc1cccc(NC(=O)CNC(=O)[C@H]2O[C@@H](n3ccc(=O)[nH]c3=O)[C@H](O)[C@@H]2O)c1C,/,-3,/,/,/,/
O=C(NCCCN1CCOCC1)C(Sc1ccccc1)c1ccccc1 (centres undefined),53*,/,9,1,0,1
O=C(CCc1c[nH]c2ccccc12)Nc1ccc(S(=O)(=O)Nc2ncccn2)cc1,-8,-3,-1,33*,1,0
Cn1c(=O)c2c(ncn2CC(=O)OCC(=O)Nc2cccc(Cl)c2)n(C)c1=O,-2,3,-1,0,-3,-5
COc1ccc(NC(=O)C(c2ccc(C#N)cc2)n2c(=O)c(-c3cc4ccccc4[nH]3)nc3ccccc32)cc1 (centres undefined),/,-21,/,/,/,/
Cc1noc(NS(=O)(=O)c2ccc(NC(=O)c3ccc(N(C)C)cc3)cc2)c1C,3,-6,1,58*,1,0
CN(C)c1nc(NCc2ccccc2)nc(Oc2ccc(=O)[nH]n2)n1,4,-4,1,40*,0,0
COC(=O)C1=C(C)N(Cc2cccc(C(F)(F)F)c2)C(=NCC2CC2)NC1c1ccc(F)cc1 (centres undefined),/,-1,/,/,/,/
CCC(=O)N1CCCc2cc(S(=O)(=O)N3CCN(C4CCCCC4)CC3)ccc21,-5,-4,1,42*,1,/
CCN(CC)CCn1c(=S)[nH]c2ccc(Br)cc2c1=O,0,-7,-5,87*,0,4
CC1(C)Cc2c(cnn2-c2ccc(F)cc2)C(NC(=O)Cn2cncn2)C1 (centres undefined),51*,-6,-6,4,0,1
Cc1ccc(C)c(-n2c(-c3csc(C)c3C)n[nH]c2=S)c1,9,-2,-2,-3,-1,0
Cc1ccc(-c2nc3ccc(Cl)cn3c2Cc2cccc(Cl)c2)cc1,/,-4,/,/,/,/
